An excerpt weighted towards active compounds, which were near 4.7% of everything screened.
Mdm2 MdmX PPI: inhibitors of human Mdm2/MdmX interaction. inhibition, % at 8 µM. AID 485346. O15151+Q00987. SaOS-2 split-luciferase Mdm2/MdmX complementation, luminescence. 330,000 tested, 3% active;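 active = inhibition of at least 50% at 8 µM in the primary screen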
Target sequence (O15151 whole entry, looked up): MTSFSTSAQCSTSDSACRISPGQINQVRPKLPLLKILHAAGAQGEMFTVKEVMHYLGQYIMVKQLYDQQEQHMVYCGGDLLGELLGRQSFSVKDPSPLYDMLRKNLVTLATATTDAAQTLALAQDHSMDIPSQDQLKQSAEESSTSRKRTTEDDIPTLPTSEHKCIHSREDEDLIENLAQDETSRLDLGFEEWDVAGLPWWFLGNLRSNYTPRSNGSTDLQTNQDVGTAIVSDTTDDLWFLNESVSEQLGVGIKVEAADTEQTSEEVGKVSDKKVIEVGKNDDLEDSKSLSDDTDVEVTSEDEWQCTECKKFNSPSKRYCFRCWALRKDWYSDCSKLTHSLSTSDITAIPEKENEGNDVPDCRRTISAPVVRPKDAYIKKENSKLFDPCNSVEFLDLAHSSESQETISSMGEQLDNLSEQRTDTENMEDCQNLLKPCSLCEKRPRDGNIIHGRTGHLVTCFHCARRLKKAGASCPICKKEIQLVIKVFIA
Target sequence (Q00987 whole entry, looked up): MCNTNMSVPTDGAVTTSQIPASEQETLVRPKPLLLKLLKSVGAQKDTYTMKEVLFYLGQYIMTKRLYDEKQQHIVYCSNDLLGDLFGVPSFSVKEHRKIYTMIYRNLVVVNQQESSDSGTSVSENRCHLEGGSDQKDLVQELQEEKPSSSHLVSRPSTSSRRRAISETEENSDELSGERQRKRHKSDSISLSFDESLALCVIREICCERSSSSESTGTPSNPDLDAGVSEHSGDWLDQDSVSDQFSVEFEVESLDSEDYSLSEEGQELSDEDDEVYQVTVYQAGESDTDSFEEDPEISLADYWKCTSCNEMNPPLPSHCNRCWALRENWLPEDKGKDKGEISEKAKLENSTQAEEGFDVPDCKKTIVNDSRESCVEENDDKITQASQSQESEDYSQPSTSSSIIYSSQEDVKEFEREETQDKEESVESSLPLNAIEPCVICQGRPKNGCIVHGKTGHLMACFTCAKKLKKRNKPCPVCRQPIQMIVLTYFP
Jurkat NFkB inh: lowers PMA/ionomycin-induced NF-kB signal in Jurkat cells; PMA/ionomycin-induced NF-kB luciferase reporter, luminescence; inhibition, % at 4 µM; 330,000 tested, 0.53% active; in the data active = inhibition above about 50%
aSyn UTR inh: MLPCN primary screen, SNCA 5' untranslated region | alpha-synuclein 5'UTR reporter, inhibitor activity | inhibition, % (tested at 7.5 µM) | 300,000 tested, 0.82% active | AID 1813; in the data active = inhibition above about 60%;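 note: H4 neuroglioblastoma cells stably carrying SNCA 5'UTR luciferase fusion; 0% = DMSO wells and 100% = positive control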
IMP-1 inh: blocks Pseudomonas aeruginosa IMP-1 metallo-beta-lactamase; purified IMP-1, nitrocefin hydrolysis, epi-absorbance fluorescence; inhibition, % at 5.6 µM; 290,000 tested, 0.45% active;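 active = inhibition above the mean plus 3 SD of all compounds in the same screening run, cut at about 4.5% in these data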;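 note: 0% = IMP-1 with DMSO and 100% = DMSO wells lacking enzyme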
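assay system = purified recombinant IMP-1 metallo-beta-lactamase enzyme | schedule = 15 min preincubation plus 25 min reaction at 25 °C | signal = Epi-absorbance fluorescence, 480 nm excitation, 530 nm emission | read-out basis = percent inhibition from optical density relative to buffer-blank wells | controls = IMP-1 with DMSO as 0%, enzyme-free DMSO as 100%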
VIM-2 inhibitor: inhibitors of Pseudomonas aeruginosa VIM-2 metallo-beta-lactamase. 290,000 tested, 0.89% active. purified VIM-2, nitrocefin hydrolysis, epi-absorbance fluorescence. inhibition, % at 5.6 µM;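 active = inhibition above the mean of all tested compounds plus 3 SD, cutoff set per screening run, cut at about 7.5% in these data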;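 note: red hydrolysis product quenches plate fluorescence so inhibitors raise well fluorescence; 0% = enzyme with DMSO and 100% = DMSO without enzyme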
697 NFkB inh: lowers PMA/ionomycin-induced NF-kB signal in 697 B cells; 697 B-cell NF-kB luciferase reporter, 16 h; inhibition, % at 4 µM; 330,000 tested, 0.33% active; AID 435022; in the data active = inhibition above about 35%
Jurkat NFkB conf: inhibitors of the PMA/ionomycin-induced NF-kB reporter in Jurkat cells, retest. 2,700 tested, 27% active. shares compounds with Jurkat NFkB inh. inhibition, % at 4 µM. Jurkat NF-kB luciferase, 16 h. AID 435020;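 active = inhibition reaching about 45% at 4 µM in either replicate, limit read from the data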;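 note: plate controls were PMA/ionomycin stimulated DMSO wells for no effect and unstimulated DMSO wells for full effect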
697 NFkB conf: lowers PMA/ionomycin-induced NF-kB signal in 697 B cells; shares compounds with 697 NFkB inh; 697 B-cell NF-kB luciferase, 16 h; AID 449746; inhibition, % at 4 µM; 2,000 tested, 35% active; in the data active = inhibition mostly above about 28%, no sharp cut-off; inactive = mostly below about 22%
The depositor's hits bear a star; i = inactive; x = no result shown.

SMILES	Mdm2 MdmX PPI	Jurkat NFkB inh	aSyn UTR inh	IMP-1 inh	VIM-2 inhibitor	697 NFkB inh	Jurkat NFkB conf	697 NFkB conf
CCOC(=O)c1ccc(Nc2cnc3ccccc3n2)cc1	-149.6	-150.1	-175.7	-1.9	0.7	-115.5	-115.8	x
Cc1cc(C(=O)Nc2ccc3c(c2)OCCO3)ccc1[N+](=O)[O-]	-90.9	-159.8	7.6	-3.2	-0.2	-71.8	-82.2	x
CC(=O)Nc1cccc(-c2csc(Nc3ccc(C)cn3)n2)c1	-285.6	-200.8	-65.9	-4.6	-3.9	-346.8	-87.8	-315.1
Cc1cnc(NC(=O)Nc2ccc(Cl)cc2)s1	-81.1	81.0*	-186.8	-1.7	0.1	64.6*	24.5	49.2*
CC1(C)CC(N2CCCC2)=CC(=[N+]2CCCCCC2)C1	41.9	57.0*	-2.0	-0.3	1.8	71.1*	63.2*	50.6*
COc1ccc(NC(=O)c2cccc(-c3ccc(O)cc3)c2)cn1	37.2	5.9	-8.0	1.2	0.2	6.8	x	x
O=Nc1ccc(O)c2ncccc12	34.2	59.7*	-235.5	-1.9	0.3	i	24.6	i
O=C(CC(Nc1ccccc1Cl)C(=O)OCC(=O)c1cccs1)c1ccccc1 (configuration not stated)	39.5	-200.0	-118.5	-1.6	0.2	-232.4	1.8	x
Cc1ccc(C)c(NC(=O)c2ccc3ccccc3n2)c1	-160.2	-176.6	-33.9	-0.8	0.5	-282.8	-98.4	-189.1
N#Cc1c(NC(=O)CSc2ncn[nH]2)sc2c1CCCCC2	48.5	63.4*	82.5*	-2.1	1.1	70.5*	64.9*	59.2*
CCOc1ccc(NC(=O)c2cc([N+](=O)[O-])ccc2N2CCOCC2)cc1	27.4	7.1	9.4	x	x	-23.2	x	x
COc1ccc(CNC(=O)CS(=O)CC(=O)O)cc1OC (configuration not stated)	-33.6	-1.4	-11.0	-0.3	-0.4	2.8	x	x
CCCn1c(SCC#N)nc2c(c1=O)C1(CCCC1)Cc1ccccc1-2	-19.2	-0.3	-1.5	-3.2	-2.9	15.1	x	x
O=C(CSc1nnnn1C1CC2CCC1C2)Nc1ccnc2ccccc12 (configuration not stated)	37.0	82.7*	x	-3.1	-4.5	94.6*	70.9*	95.9*
Fc1cccc(C2NN=C(c3ccccc3)S2)c1 (configuration not stated)	-184.5	-140.3	-50.0	-2.5	-5.4	-299.5	x	-217.9
Cn1c2ccccc2c(=O)c2c(=O)n(-c3ccccc3)c(C3CCCCC3)nc21	-13.7	6.0	15.8	-0.7	0.4	-6.5	x	x
N#C/C(=C\c1ccc(N2CCOCC2)cc1)c1ccccc1	-155.2	-179.6	-132.0	-2.9	1.1	-254.1	-98.4	-199.9
Cc1ccc(NC(CC(=O)c2ccccc2)C(=O)O)cc1Cl (configuration not stated)	-142.2	-203.8	-125.2	0.7	1.1	-254.1	-14.7	-21.6
COc1ccc(CCNc2ncnc3sc(C)cc23)cc1OC	10.0	60.9*	77.4*	-4.2	-1.0	68.3*	73.4*	83.2*
COc1ccc(-n2ncc3c(NCC(C)C)ncnc32)cc1	-77.5	-185.4	-0.7	-3.0	-3.4	-326.9	-136.0	-300.2
Cc1nc2cc(NC(=O)Nc3cccc([N+](=O)[O-])c3)ccc2n1C	-161.8	-166.4	-59.8	-1.2	-1.0	-215.6	-118.1	x
O=C(/C=C/c1cccs1)N1CCc2ccccc21	-144.8	-161.0	-53.3	-1.2	-3.2	-193.5	-102.3	x
O=S(=O)(Nc1nc2ccccc2nc1N1CCc2ccccc2C1)c1ccc(Br)cc1	x	x	x	-2.4	6.8	x	x	x
COc1cc(C=C(C(C)=O)C(C)=O)ccc1O	2.3	-10.4	10.2	-2.2	-3.7	24.3	x	x
CC(C)(C)c1ccc(NC(=O)Nc2ccc(F)cc2)cc1	-134.8	-170.0	-245.3	-0.5	0.2	-255.0	-171.2	-316.9
SMILES	Mdm2 MdmX PPI	Jurkat NFkB inh	aSyn UTR inh	IMP-1 inh	VIM-2 inhibitor	697 NFkB inh	Jurkat NFkB conf	697 NFkB conf
O=C(COc1ccc2ccccc2c1Br)Nc1cccnc1	10.9	-50.4	-209.8	-1.4	-1.0	-51.9	x	x
Cc1nnc(SCC(=O)NCC2CCCO2)n1Cc1ccccc1 (configuration not stated)	-2.4	-2.5	x	x	x	-2.4	x	x
Brc1ccccc1-c1nc(-c2ccccc2)no1	-108.4	-153.4	29.9	-1.7	0.8	-303.3	-97.8	-329.3
O=C(CSc1nnc2ccc(-c3ccc(F)cc3)nn12)N1CCOCC1	-11.2	5.0	6.1	x	x	7.7	x	x
COc1ccc(C(=O)Nc2ccccc2C(=O)N/N=C/c2cccc3ccccc23)cc1	-8.4	-49.6	-169.1	-3.0	-4.2	-350.7	x	-186.5
COC(=O)c1ccc[n+](CCc2c[nH]c3ccccc23)c1	-18.7	-2.3	-1.3	x	x	-0.8	x	x
CC(=O)Nc1ccc(S(=O)(=O)NCC2CCC(C(=O)NCCCN(C)Cc3ccccc3)CC2)cc1 (configuration not stated)	3.0	-14.9	-33.1	-2.9	-6.8	-16.7	x	x
Cc1cc(C)cc(NC(=O)c2cc(C)n(Cc3cccs3)c2C)c1	-0.3	92.5*	-116.5	-1.2	-2.8	-291.1	96.8*	-73.8
Cc1ccc(NC2=Nc3ccccc3CS2)cc1	-177.7	-182.2	19.4	-0.4	-2.8	-330.7	-140.6	-341.4
Cc1cccc(/C=N/NC(=O)c2cccc([N+](=O)[O-])c2)n1	-18.6	1.0	12.6	-3.1	-1.1	6.0	x	x
O=C(CCCN1C(=O)/C(=C\c2cccs2)SC1=S)Nc1ccc(C(=O)O)cc1	5.8	-2.9	11.5	-1.0	-0.4	27.2	x	x
CS(=O)(=O)N1CCCC(C(=O)Nc2c(F)cccc2F)C1 (configuration not stated)	2.9	12.8	1.3	-1.6	-0.9	-7.6	x	x
Cc1cc(Nc2ccc(F)c(Cl)c2)n2nc(C)nc2n1	2.5	10.6	5.5	-5.3	1.1	4.4	x	x
Cn1c(=O)n(C)c2cc(S(=O)(=O)Nc3ccccc3)ccc21	-2.1	-3.8	7.6	-2.2	-3.1	1.3	x	x
Cc1cc(S(=O)(=O)N2CCCCC2CCNC(=O)C(=O)NCC2CCCO2)ccc1F (configuration not stated)	-1.9	-5.8	8.3	x	x	4.4	x	x
COCCC(=O)N1CCC(Oc2ccc(C(=O)N3CCCCC3COC)cc2)CC1 (configuration not stated)	5.6	-12.8	6.2	-1.0	-1.9	-5.6	x	x
O=C(CN1C(=O)COc2ccc(S(=O)(=O)N3CCCC3)cc21)NC1CCCCCCC1	5.6	7.4	-4.7	-0.2	-1.4	-25.3	x	x
CCCc1nc(SCC(=O)Nc2ccc(N3CCOCC3)cc2)c2ccccc2n1	41.4	8.5	-8.0	-4.3	-3.3	-11.4	x	x
O=C(Nc1nc2ccccc2s1)c1ccc(F)cc1	-210.0	-149.7	-89.4	-2.3	-1.0	-342.9	x	-351.0
CC(=O)c1cccc(NS(=O)(=O)c2ccc(-c3cnc(C4CC4)o3)cc2)c1	48.1	42.5	-5.4	0.6	0.1	15.8	x	x
O=C(Nc1nc2ccccc2s1)c1ccc(OCC2CCCO2)cc1 (configuration not stated)	-42.3	-130.3	-88.6	-1.1	-2.0	-400.6	x	-372.6
Cn1nc(CC(=O)Nc2ccc3c(c2)CCC3)c2ccccc2c1=O	22.6	59.4*	25.6	-1.2	-2.9	41.4*	67.5*	46.9*
C[C@H](CO)N1C[C@H](C)[C@@H](CN(C)C(=O)Nc2ccc3c(c2)OCO3)Oc2c(NC(=O)Nc3ccccc3)cccc2C1=O	22.6	-0.8	x	x	x	21.9	x	x
COc1cc(C(=O)COC(=O)c2c(C)noc2C)cc(OC)c1OC	3.4	-162.6	x	x	x	22.7	3.8	x
